Most compounds without a hit are left out; they make up all but 3.7% or so of the library.
MC4R ag barr = MC4R agonists recruiting beta-arrestin, primary screen, cell-based, luminescence, agonist arm of biased-ligand search; Melanocortin receptor 4 (Homo sapiens), P32245; activation, % at 8.9 µM; U2OS MC4R beta-arrestin complementation; percent of melanotan II response, DMSO zero; AID 540308, 2011; hit rate 0.98% among 360,000;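 active = activation above a per-plate cutoff, the mean activation of sample wells on that plate plus 3 SD, cut at about 8% in these data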
Exocytosis inh = LAMP-1 surface exposure blockers, TALL-104 cells – cell-based, flow cytometry, MLPCN library, primary screen; inhibition, % at 10 µM; hit rate 0.66% among 360,000; TALL-104 LAMP-1 surface exposure; cells stimulated with thapsigargin and PMA;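 active = inhibition above about 55%, limit read from the data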
Myeloid diff MLP = induction of myeloid progenitor differentiation, primary screen, cell-based, flow cytometry, MLPCN library | calls only at 10 µM | ER-HoxA9 myeloid progenitors, lysozyme-GFP differentiation | AID 624256, 2012 | hit rate 1% among 360,000;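 active = normalized GFP-positive differentiation at or above the plate's own cutoff, the solvent-only control mean plus 3 SD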;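 note: cells exposed to compound for four days before flow analysis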
EBI2 antag = EBI2 receptor antagonists, beta-arrestin recruitment, primary screen, cell-based, luminescence, 7a,25-OHC stimulation, uHTS; G-protein coupled receptor 183 (Homo sapiens), P32249; 7a,25-OHC stimulated; inhibition, % at 5 µM; hit rate 0.81% among 360,000; AID 651636, 2012; in the data active = inhibition above about 38%;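 note: enzyme fragment complementation signal reports receptor beta-arrestin coupling in cells; 0% = agonist plus DMSO wells and 100% = wells without agonist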
Target sequence (P32249 whole entry, looked up, the tested form may be a part): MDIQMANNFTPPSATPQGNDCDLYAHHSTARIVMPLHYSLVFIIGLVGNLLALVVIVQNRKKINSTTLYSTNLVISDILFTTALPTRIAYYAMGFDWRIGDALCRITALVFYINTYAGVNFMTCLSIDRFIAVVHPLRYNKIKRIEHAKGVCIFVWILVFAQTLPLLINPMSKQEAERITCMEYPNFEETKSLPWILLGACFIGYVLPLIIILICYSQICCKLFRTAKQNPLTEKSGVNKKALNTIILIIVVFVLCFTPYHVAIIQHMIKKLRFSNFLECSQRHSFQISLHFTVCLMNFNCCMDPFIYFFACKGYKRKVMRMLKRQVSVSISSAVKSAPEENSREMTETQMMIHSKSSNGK
MC4R antag cAMP = MC4R antagonists of cAMP signaling, primary screen, cell-based, TR-FRET, antagonist arm of biased-ligand search; AID 540295, 2011; inhibition, % at 6.5 µM; MC4R-expressing cells, MTII-stimulated cAMP, LANCE TR-FRET; hit rate 0.48% among 360,000; Melanocortin receptor 4 (Homo sapiens), P32245;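 active = inhibition above its plate's cutoff, the mean of tested wells on that plate plus 3 SD, cut at about 29% in these data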;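 note: 0% = Melanotan II alone and 100% = Melanotan II plus saturating MCL0020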
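System: U2OS cells stably expressing human melanocortin 4 receptor (MC4R). Reagent: Melanotan II challenge after compound preincubation. Doses: 6.5 µM. Times: 30-min compound, 1-h challenge, 1-h detection, room temperature. Measured by: TR-FRET with Eu-cAMP and labeled anti-cAMP, 671 nm. Replicates: singlicate.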
Myeloid diff CP1 = inducers of myeloid progenitor differentiation, confirmation, cell-based, GFP/Mac1 flow cytometry, cherry pick 01; hit rate 2% among 2,300; calls only; AID 651706, 2012; shares compounds with Myeloid diff MLP; ER-HoxA9 myeloid progenitors, GFP/Mac1 double-positive flow;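 active = share of green or green-and-red cells above 9 and 9% in run 1 or 4 and 3% in run 2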
GFP autofluor = counter-screen for myeloid differentiation promoters: compound fluorescence | ER-HoxA9 myeloid progenitors, no estrogen, GFP autofluorescence flow cytometry; vehicle wells 0%, positive control 100% | shares compounds with Myeloid diff MLP | hit rate 7.4% among 2,300 | AID 651707 | fluorescence response, % (no concentration beside the values);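 active = over 5% cells positive for green fluorescent reporter, or over 2% positive for both it and APC stain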;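 note: range taken on the double positive population between DMSO and positive control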
An asterisk follows results filed as active; i = inactive; ? = inconclusive; / = not tested or not shown; + = active, no number.

SMILES | MC4R ag barr | Exocytosis inh | Myeloid diff MLP | EBI2 antag | MC4R antag cAMP | Myeloid diff CP1 | GFP autofluor
CC1=C(C)CN2CC(C#N)=C(N)C2C1 (stereo not given) | / | 14 | i | -14 | / | / | /
CC1CN(O)C2CCc3nonc3C12O (stereo not given) | -1 | 0 | i | -8 | -3 | / | /
COC(=O)C1=C(c2ccccc2OCc2ccccc2)C[C@@H]2CC[C@H]1N2C(=O)NCCOc1ccccc1 | 1 | 22 | ? | 19 | 11 | / | /
O=C1NC(=O)N(CCC2=CCCCC2)C(=O)/C1=C\c1cccs1 | 1 | 5 | i | -23 | 11 | i | 1
COc1ccc(C2=NCC(=S)Nc3ccc(Cl)cc32)cc1Cl | 0 | -2 | i | -4 | 2 | / | /
CC(C)(C#CC(=O)O)OOC(c1ccccc1)(c1ccccc1)c1ccccc1 | -1 | -1 | i | 9 | 16 | / | /
O=C1NC(=O)N(Cc2ccc(F)cc2)C(=O)/C1=C\c1ccc(N2CCCC2)cc1 | -1 | 2 | + | 2 | 4 | i | 0
CCCCCn1c(=O)c(C(=O)Nc2ccccc2Cl)c(O)c2ccccc21 | -1 | -4 | + | 9 | 13 | i | 0
COc1ccc(CNCCc2ccc3c(c2)OCO3)cc1Br | 0 | 36 | i | -7 | -4 | / | /
CC(C)CCn1c(=O)c(C(=O)Nc2ccccc2S(N)(=O)=O)c(O)c2ccccc21 | 2 | 0 | i | 6 | 22 | i | 8.6*
O=C1NC(=S)NC(=O)C1=Cc1cccn1-c1ccc(O)cc1 | -3 | 32 | i | -8 | 28 | / | /
Cc1ncc(C(=O)O)n1C(C)c1ccccc1 (stereo not given) | 0 | -4 | i | -2 | 3 | / | /
C=C1C2[C@H](OC(C)=O)[C@@H]3CC(=O)[C@]4(C)OC[C@@]3(C)[C@@]4(O)[C@@H](OC(C)=O)[C@H](OC(C)=O)[C@@]2(COC(=O)c2ccccc2)[C@@H](OC(C)=O)C[C@@H]1O (stereo not given in full) | -1 | -2 | i | -4 | 5 | i | 1
CCOC(=O)C(C)Oc1cc(C)cc2oc(=O)c3c(c12)CCCC3 (stereo not given) | 1 | 1 | i | 21 | -7 | i | 0
O=C(COc1ccccc1)N1CCN(CC2CC3C=CC2C3)CC1 (stereo not given) | -1 | 4 | i | 42 | 6 | / | /
COC(=O)CNC(=O)c1cn(CCC#N)nc1-c1ccc(F)cc1 | -2 | 3 | i | -2 | 12 | / | /
O=C(/C=C/c1ccccc1)c1c(O)n(CCc2ccccc2)c(=O)[nH]c1=O | -1 | 0 | + | 1 | 7 | i | 0
COc1cccc(C2(O)CCN(Cc3ccncc3)CC2)c1 | -2 | -2 | i | -5 | -4 | / | /
